Reference: ChEMBL document CHEMBL5500397, “Discovery of CDC42 Inhibitors with a Favorable Pharmacokinetic Profile and Anticancer In Vivo Efficacy” (J Med Chem, 2024)
Blank lines part the entries; values can stand above or below the molecule they belong to.

Tests used:
[1] = Metabolic stability in mouse plasma assessed as half life at 2 uM measured after 0 to 120 mins by LC-MS/MS analysis; type: ADME, cell-free; conditions: time 0-120 min; for t1/2: 2 µM
[2] = Cmax in male CD-1 mouse at 3 mg/kg, iv measured upto 240 mins by LC/MS/MS analysis; type: ADME, organism-based; conditions: in vivo, 4 h
[3] = Half life in male CD-1 mouse at 10 mg/kg, po measured upto 480 mins by LC-MS/MS analysis; type: ADME, organism-based; conditions: in vivo, 8 h
How it was run: (§1)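 Mouse PK after single oral dose of 10 mg/kg; n = 3 animals per time point; plasma concentration–time profile used for observed and calculated PK parameters.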

[4] = Half life in male CD-1 mouse at 3 mg/kg, iv measured upto 240 mins by LC/MS/MS analysis; type: ADME, organism-based; conditions: in vivo, 4 h
How it was run: (§2)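 Mouse PK after single intravenous injection of 3 mg/kg; n = 3 animals per time point; plasma concentration–time profile used for observed and calculated PK parameters.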

[5] = Oral bioavailability in male CD-1 mouse at 10 mg/kg measured upto 480 mins by LC-MS/MS analysis; type: ADME, organism-based; conditions: in vivo, 8 h; how it was run: as §1
[6] = Drug concentration in male CD-1 mouse plasma at 10 mg/kg, po measured after 4 hrs by LC-MS/MS analysis; type: ADME, organism-based; how it was run: as §1
[7] = Tmax in male CD-1 mouse at 3 mg/kg, iv measured upto 240 mins by LC/MS/MS analysis; type: ADME, organism-based; conditions: in vivo, 4 h; how it was run: as §2
[8] = Drug concentration in male CD-1 mouse plasma at 3 mg/kg, iv measured after 4 hrs by LC-MS/MS analysis; type: ADME, organism-based; how it was run: as §2
[9] = Cmax in male CD-1 mouse at 10 mg/kg, po measured upto 480 mins by LC-MS/MS analysis; type: ADME, organism-based; conditions: in vivo, 8 h; how it was run: as §1
[10] = Metabolic stability in mouse liver microsomes assessed as half life at […] preincubated for 15 mins followed by NADPH cofactor addition and measured after 1 hr by LC-MS/MS analysis; type: ADME, Microsome; conditions: dose 4.6 µM, time 75 min
[11] = Drug concentration in male CD-1 mouse plasma at 10 mg/kg, po measured after 8 hrs by LC-MS/MS analysis; type: ADME, organism-based; how it was run: as §1

t1/2 [1]: > 2 h
Structure (SMILES): FC(F)(F)c1cccc(Nc2nc(-c3ccccc3)cc(C3CCNCC3)n2)c1

t1/2 [1]: > 2 h
Structure (SMILES): COc1cc(Nc2nc(-c3ccccc3)cc(C3CCNCC3)n2)ccn1

t1/2 [1]: > 2 h
Structure (SMILES): c1ccc(-c2cc(Nc3ccc4cc[nH]c4c3)nc(C3CCNCC3)n2)cc1

Cmax [2]: 643 ng/mL
t1/2 [3]: 1.52 h
t1/2 [1]: > 2 h
t1/2 [4]: 1.92 h
F [5]: 8%
concentration at 4 h [6]: 40 ng/mL
Tmax [7]: 5 min
concentration at 4 h [8]: 84 ng/mL
Cmax [9]: 99 ng/mL
Structure (SMILES): FC(F)(F)c1cc(Nc2nc(-c3ccccc3)cc(C3CCNCC3)n2)ccn1

half-life at […] [10]: > 1 h
half-life at 2 µM [1]: > 2 h
Structure (SMILES): FC(F)(F)c1cccc(Nc2nc(-c3cccc4cnccc34)nc(C3CCNCC3)n2)c1

t1/2 [1]: 1 h
Structure (SMILES): CN(C)c1cccc(Nc2nc(-c3ccccc3)cc(C3CCNCC3)n2)c1

t1/2 [1]: > 2 h
Structure (SMILES): Cn1ccc2ccc(Nc3cc(-c4ccccc4)nc(C4CCNCC4)n3)cc21

t1/2 [1]: > 2 h
Structure (SMILES): FC(F)(F)Oc1cccc(Nc2nc(-c3ccccc3)cc(C3CCNCC3)n2)c1

Cmax [2]: 320 ng/mL
t1/2 [3]: 2.8 h
half-life at 2 µM [1]: > 2 h
t1/2 [4]: 4.28 h
F [5]: 22%
Tmax [7]: 5 min
concentration at 4 h [8]: 74 ng/mL
Cmax [9]: 140 ng/mL
concentration at 8 h [11]: 7 ng/mL
Structure (SMILES): COc1ccc(Nc2nc(-c3ccccc3)cc(C3CCNCC3)n2)cc1OC

t1/2 [1]: > 2 h
Structure (SMILES): COc1ccc(Nc2nc(-c3ccccc3)cc(C3CCNCC3)n2)cn1

t1/2 [1]: 1.48 h
Structure (SMILES): COC(=O)c1cc(Nc2nc(-c3ccccc3)cc(C3CCNCC3)n2)ccc1OC

half-life at […] [10]: > 1 h
half-life at 2 µM [1]: > 2 h
Structure (SMILES): Cn1ccc2cc(-c3nc(Nc4cccc(C(F)(F)F)c4)nc(C4CCNCC4)n3)ccc21

half-life at […] [10]: > 1 h
half-life at 2 µM [1]: > 2 h
Structure (SMILES): FC(F)(F)c1cccc(Nc2nc(-c3coc4ccccc34)nc(C3CCNCC3)n2)c1

Structure (SMILES): CN(C)c1cccc(Nc2cc(-c3ccccc3)nc(C3=CCNCC3)n2)c1
t1/2 [1]: > 2 h

t1/2 [1]: > 2 h
Structure (SMILES): FC(F)(F)c1cccc(Nc2nc(-c3ccc[nH]3)nc(C3CCNCC3)n2)c1

Structure (SMILES): FC(F)(F)c1cccc(Nc2nc(C3=CCNCC3)nc(-c3ccsc3)n2)c1
t1/2 [1]: > 2 h

half-life at […] [10]: > 1 h
half-life at 2 µM [1]: > 2 h
Structure (SMILES): FC(F)(F)c1cccc(Nc2nc(-c3ccc4[nH]ncc4c3)nc(C3CCNCC3)n2)c1

t1/2 [1]: > 2 h
Structure (SMILES): FC(F)Oc1cc(Nc2nc(-c3ccccc3)cc(C3CCNCC3)n2)ccn1
